{"source": "paper PMC4203399", "about": "(Journal of Medicinal Chemistry, 2014)", "key": {"[1]": {"target": "recombinant NS5BCΔ21 mutant M423T (Hepatitis C virus genotype 1b, UniProt O92972, M2842T)", "assay": "NS5B mutant counterscreen assay, M423T", "type": "biochemical", "conditions": "M423T relative to NS5B WT (IC50 = 4.3 μM)"}, "Huh-9-13 cells": {"system": "Huh-9-13 cells", "assay": "vital stains", "type": "cell-based", "how_it_was_run": "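Huh-9-13 replicon cells seeded at 25.000 cells/dish in complete DMEM without G418. Next day, treated with test compound (90 μM), an NS3 protease inhibitor (15 μM) or DMSO for 3 days at 37 °C, 5% CO2. Stained 30 min with Nile Red (2 μg/mL), monodansylcadaverine (50 μM) or LipidTOX Red (1/1000), then imaged live by confocal microscopy.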"}, "[2]": {"assay": "thermodynamic and kinetic water solubility", "type": "physicochemical", "how_it_was_run": "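Test compound solutions shaken in a shaker bath for 48 h at room temperature, then filtered. Dissolved compound quantified by LC–UV–MS against calibration curves made from standard solutions in methanol. Determinations in triplicate.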"}, "recombinant NS5BCΔ21 1b": {"target": "recombinant NS5BCΔ21 1b (Hepatitis C virus genotype 1b, UniProt O92972)", "assay": "NS5B primer dependent elongation", "type": "biochemical"}, "[3]": {"system": "genotype 1b HCV subgenomic replicon in Huh-5-2 cells", "type": "cell-based, hepatitis C virus"}, "Huh-5-2 cells": {"system": "Huh-5-2 cells", "assay": "microscopic examination of cell morphology in the replicon assay", "type": "cell-based", "conditions": "72 h of compound treatment"}}, "note": "“Also recorded” adds a separate entry of the source.", "data": [{"smiles": "CN1c2c(C(=O)Nc3ccc(NS(C)(=O)=O)cc3)nn(-c3cccc(Cl)c3)c2-c2ccccc2S1(=O)=O", "note": "[2a, 1-(3-Chlorophenyl)-4-methyl-N-{4-[(methylsulfonyl)amino]phenyl}-1,4-dihydropyrazolo[4,3-c][1,2]benzothiazine-3-carboxamide 5,5-Dioxide]", "values": [{"measurement": "fold change", "setting": "[1]", "value": "~2"}, {"measurement": "induction of multilamellar bodies (monodansylcadaverine stain)", "setting": "Huh-9-13 cells; 90 μM", "value": "did not induce multilamellar bodies"}, {"measurement": "neutral lipids content (Nile Red and LipidTOX red stain)", "setting": "Huh-9-13 cells; 90 μM", "value": "significantly altered the neutral lipids content"}, {"measurement": "solubility kinetic at 48 h", "setting": "[2]; kinetic from dmso stock", "value": 0.275, "unit": "µM"}, {"measurement": "solubility thermodynamic at 48 h", "setting": "[2]; thermodynamic from solid", "value": 0.00398, "unit": "µM"}, {"measurement": "fold higher NS5B inhibitory activity than parent compound 1", "setting": "recombinant NS5BCΔ21 1b", "value": "about 5 fold"}, {"measurement": "fold more active than o-chlorine derivative 2c (NS5B)", "setting": "recombinant NS5BCΔ21 1b", "value": "about 4 fold"}, {"measurement": "assessment of anti-HCV activity in the replicon assay (in words)", "setting": "[3]", "value": "selective anti-HCV activity without any antimetabolic effect"}]}, {"smiles": "CN1c2c(C(=O)Nc3ccc(NS(C)(=O)=O)cc3)nn(-c3ccc(Cl)cc3)c2-c2ccccc2S1(=O)=O", "note": "[2b, 1-(4-Chlorophenyl)-4-methyl-N-{4-[(methylsulfonyl)amino]phenyl}-1,4-dihydropyrazolo[4,3-c][1,2]benzothiazine-3-carboxamide 5,5-Dioxide]", "values": [{"measurement": "effect on cell morphology (microscopic analysis)", "setting": "Huh-5-2 cells", "value": "did not show any significant cell morphological alterations; also recorded: did not display any significant effects on cell morphology; also recorded: did not exhibit any cell morphological alterations; also recorded: did not show any significant alteration in cell morphology; also recorded: did not display any antimetabolic and cell morphology alteration effects"}, {"measurement": "induction of phospholipidosis/steatosis (different stainings)", "setting": "Huh-9-13 cells", "value": "induced pospholipidosis/steatosis"}, {"measurement": "fold more active than o-chlorine derivative 2c (NS5B)", "setting": "recombinant NS5BCΔ21 1b", "value": "~2", "unit": "fold"}, {"measurement": "SI (ratio of CC50 to EC50)", "setting": "[3]", "value": "> 28"}, {"measurement": "assessment of anti-HCV activity in the replicon assay (in words)", "setting": "[3]", "value": "selective anti-HCV activity without any antimetabolic effect"}]}]}
